Data from ChEMBL document CHEMBL5705904 (N Engl J Med, 2016).

Tests used:
[1] = AUC(0 to 24 hrs) in human at 400 mg, po administered for 8 days by LC-MS/MS analysis; type: ADME, organism-based; conditions: in vivo, time 8 day
Method in brief: (§1)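 Steady-state plasma sampling on cycle 1 day 8 in patients, predose and 0.25, 0.5, 0.75, 1, 2, 4 and 6 h post-dose, into lithium heparin. Plasma was stored at -80°C. Drug was quantified by validated LC-MS/MS against a stable labeled internal standard, using only values at or above LLOQ and nominal sampling times.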

[2] = Apparent volume of distribution during terminal phase in human at 175 mg, po administered for 8 days by LC-MS/MS analysis; type: ADME, organism-based; conditions: in vivo, time 8 day, read-out: Vz/F; method in brief: as §1
[3] = Apparent volume of distribution during terminal phase in human at 100 mg, po BID administered for 8 days by LC-MS/MS analysis; type: ADME, organism-based; conditions: in vivo, time 8 day, read-out: Vz/F; method in brief: as §1
[4] = Apparent volume of distribution during terminal phase in human at 100 mg, po administered for 8 days by LC-MS/MS analysis; type: ADME, organism-based; conditions: in vivo, time 8 day, read-out: Vz/F; method in brief: as §1
[5] = target: Tyrosine-protein kinase Blk (Homo sapiens, UniProt P51451); test: Inhibition of recombinant BLK (unknown origin) preincubated for 1 hr in presence of ATP by Z-Lyte assay
Sequence of Tyrosine-protein kinase Blk (P51451 whole entry): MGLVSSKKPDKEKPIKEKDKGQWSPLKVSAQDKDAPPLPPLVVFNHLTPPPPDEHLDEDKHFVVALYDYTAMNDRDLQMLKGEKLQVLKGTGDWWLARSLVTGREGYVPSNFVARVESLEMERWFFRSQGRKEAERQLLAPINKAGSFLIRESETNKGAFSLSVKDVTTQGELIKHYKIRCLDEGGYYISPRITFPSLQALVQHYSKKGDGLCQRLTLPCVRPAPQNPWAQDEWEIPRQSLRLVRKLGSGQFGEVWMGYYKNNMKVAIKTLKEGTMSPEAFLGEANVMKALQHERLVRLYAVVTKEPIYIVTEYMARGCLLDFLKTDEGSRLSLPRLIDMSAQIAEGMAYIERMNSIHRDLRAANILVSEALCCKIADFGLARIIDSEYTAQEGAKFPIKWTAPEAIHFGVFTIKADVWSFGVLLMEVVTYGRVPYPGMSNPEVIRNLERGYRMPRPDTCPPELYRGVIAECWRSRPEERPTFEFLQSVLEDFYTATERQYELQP
Method in brief: (§2)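 Recombinant kinase activity was measured by Z'-LYTE with ATP at each enzyme's Km. Inhibitor came from a 10 mM DMSO stock and was tested at 10 concentrations. Compound was preincubated with kinase for 1 h before ATP addition started the reaction, for about 2 h total compound-kinase exposure. IC50 is from 2–3 independent experiments.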

[6] = AUC(0 to 24 hrs) in human at 250 mg, po administered for 8 days by LC-MS/MS analysis; type: ADME, organism-based; conditions: in vivo, time 8 day; method in brief: as §1
[7] = AUC(0 to 12 hrs) in human at 175 mg, po administered for 8 days by LC-MS/MS analysis; type: ADME, organism-based; conditions: in vivo, time 8 day; method in brief: as §1
[8] = Apparent oral clearance in human at 400 mg, po administered for 8 days by LC-MS/MS analysis; type: ADME, organism-based; conditions: in vivo, time 8 day; method in brief: as §1
[9] = Terminal elimination half life in human at 100 mg, po BID administered for 8 days by LC-MS/MS analysis; type: ADME, organism-based; conditions: in vivo, time 8 day, read-out: LambdaZ (converted)
[10] = AUC(0 to 12 hrs) in human at 250 mg, po administered for 8 days by LC-MS/MS analysis; type: ADME, organism-based; conditions: in vivo, time 8 day; method in brief: as §1
[11] = Apparent oral clearance in human at 250 mg, po administered for 8 days by LC-MS/MS analysis; type: ADME, organism-based; conditions: in vivo, time 8 day; method in brief: as §1
[12] = Half life in human at 250 mg, po administered for 8 days by LC-MS/MS analysis; type: ADME, organism-based; conditions: in vivo, time 8 day; method in brief: as §1
[13] = Cmax in human at 100 mg, po administered for 8 days by LC-MS/MS analysis; type: ADME, organism-based; conditions: in vivo, time 8 day; method in brief: as §1
[14] = Terminal elimination half life in human at 175 mg, po administered for 8 days by LC-MS/MS analysis; type: ADME, organism-based; conditions: in vivo, time 8 day, read-out: LambdaZ (converted)
[15] = AUC(0 to infinity) in human at 400 mg, po administered for 8 days by LC-MS/MS analysis; type: ADME, organism-based; conditions: in vivo, time 8 day; method in brief: as §1
[16] = AUC(0 to 6 hrs) in human at 400 mg, po administered for 8 days by LC-MS/MS analysis; type: ADME, organism-based; conditions: in vivo, time 8 day; method in brief: as §1
[17] = Cmax in human at 250 mg, po administered for 8 days by LC-MS/MS analysis; type: ADME, organism-based; conditions: in vivo, time 8 day; method in brief: as §1
[18] = target: Tyrosine-protein kinase Fgr (Homo sapiens, UniProt P09769); test: Inhibition of recombinant FGR (unknown origin) preincubated for 1 hr in presence of ATP by Z-Lyte assay; method in brief: as §2
Sequence of Tyrosine-protein kinase Fgr (P09769 whole entry): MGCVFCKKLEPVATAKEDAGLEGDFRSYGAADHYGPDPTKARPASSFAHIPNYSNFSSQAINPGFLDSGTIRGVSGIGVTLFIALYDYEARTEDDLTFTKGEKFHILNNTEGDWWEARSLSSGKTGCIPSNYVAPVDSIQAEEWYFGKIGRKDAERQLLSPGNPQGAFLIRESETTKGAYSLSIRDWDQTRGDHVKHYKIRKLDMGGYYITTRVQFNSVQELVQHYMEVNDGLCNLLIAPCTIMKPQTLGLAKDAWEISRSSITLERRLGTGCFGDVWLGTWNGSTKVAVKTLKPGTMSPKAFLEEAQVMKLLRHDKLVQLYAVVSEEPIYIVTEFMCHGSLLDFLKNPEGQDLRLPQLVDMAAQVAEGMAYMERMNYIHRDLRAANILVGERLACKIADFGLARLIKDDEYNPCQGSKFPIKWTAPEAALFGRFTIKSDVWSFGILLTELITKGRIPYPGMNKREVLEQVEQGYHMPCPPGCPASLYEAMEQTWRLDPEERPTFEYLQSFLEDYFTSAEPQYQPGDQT

[19] = target: Tyrosine-protein kinase Lyn (Homo sapiens, UniProt P07948); test: Inhibition of recombinant LYN (unknown origin) preincubated for 1 hr in presence of ATP by Z-Lyte assay; method in brief: as §2
Sequence of Tyrosine-protein kinase Lyn (P07948 whole entry): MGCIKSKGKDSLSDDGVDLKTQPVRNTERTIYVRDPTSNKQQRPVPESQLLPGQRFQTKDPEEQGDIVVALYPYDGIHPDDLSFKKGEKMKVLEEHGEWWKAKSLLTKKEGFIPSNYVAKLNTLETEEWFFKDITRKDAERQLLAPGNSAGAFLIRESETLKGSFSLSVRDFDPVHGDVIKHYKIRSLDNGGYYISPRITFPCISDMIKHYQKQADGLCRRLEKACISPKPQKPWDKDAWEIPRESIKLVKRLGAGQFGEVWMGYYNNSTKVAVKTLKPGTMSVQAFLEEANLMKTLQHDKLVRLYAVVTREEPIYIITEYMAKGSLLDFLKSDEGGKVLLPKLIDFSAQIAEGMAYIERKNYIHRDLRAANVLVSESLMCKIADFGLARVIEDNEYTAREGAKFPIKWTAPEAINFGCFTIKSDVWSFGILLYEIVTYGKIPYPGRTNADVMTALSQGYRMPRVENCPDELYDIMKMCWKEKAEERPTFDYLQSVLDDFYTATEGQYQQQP

[20] = Terminal elimination half life in human at 250 mg, po administered for 8 days by LC-MS/MS analysis; type: ADME, organism-based; conditions: in vivo, time 8 day, read-out: LambdaZ (converted)
[21] = target: Tyrosine-protein kinase Yes (Homo sapiens, UniProt P07947); test: Inhibition of recombinant YES1 (unknown origin) […] by Z-Lyte assay
Sequence of Tyrosine-protein kinase Yes (P07947 whole entry): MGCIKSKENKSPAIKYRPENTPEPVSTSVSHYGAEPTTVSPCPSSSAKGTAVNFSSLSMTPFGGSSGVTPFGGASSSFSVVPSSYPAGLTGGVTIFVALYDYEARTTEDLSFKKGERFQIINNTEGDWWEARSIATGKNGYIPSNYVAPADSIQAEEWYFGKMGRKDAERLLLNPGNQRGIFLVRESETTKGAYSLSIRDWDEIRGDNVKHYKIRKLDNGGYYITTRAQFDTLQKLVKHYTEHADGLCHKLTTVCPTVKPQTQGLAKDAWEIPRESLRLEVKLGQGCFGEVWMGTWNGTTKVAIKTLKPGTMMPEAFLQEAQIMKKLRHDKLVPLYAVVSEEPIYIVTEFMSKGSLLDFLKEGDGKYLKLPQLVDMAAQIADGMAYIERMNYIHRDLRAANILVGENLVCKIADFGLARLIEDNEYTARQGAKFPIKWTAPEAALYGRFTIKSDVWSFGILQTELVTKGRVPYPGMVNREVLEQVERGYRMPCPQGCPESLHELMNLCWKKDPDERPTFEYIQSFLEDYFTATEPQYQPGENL
Method in brief: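 Recombinant YES1 run in a Z'-LYTE assay. Compound preincubated with kinase for 1 h before ATP was added to start the reaction. IC50 derived from independent experiments run head-to-head with the comparator.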

[22] = target: Proto-oncogene tyrosine-protein kinase Src (Homo sapiens, UniProt P12931); test: Inhibition of recombinant SRC (unknown origin) preincubated for 1 hr in presence of ATP by Z-Lyte assay
Sequence of Proto-oncogene tyrosine-protein kinase Src (P12931 2-536 limits assumed): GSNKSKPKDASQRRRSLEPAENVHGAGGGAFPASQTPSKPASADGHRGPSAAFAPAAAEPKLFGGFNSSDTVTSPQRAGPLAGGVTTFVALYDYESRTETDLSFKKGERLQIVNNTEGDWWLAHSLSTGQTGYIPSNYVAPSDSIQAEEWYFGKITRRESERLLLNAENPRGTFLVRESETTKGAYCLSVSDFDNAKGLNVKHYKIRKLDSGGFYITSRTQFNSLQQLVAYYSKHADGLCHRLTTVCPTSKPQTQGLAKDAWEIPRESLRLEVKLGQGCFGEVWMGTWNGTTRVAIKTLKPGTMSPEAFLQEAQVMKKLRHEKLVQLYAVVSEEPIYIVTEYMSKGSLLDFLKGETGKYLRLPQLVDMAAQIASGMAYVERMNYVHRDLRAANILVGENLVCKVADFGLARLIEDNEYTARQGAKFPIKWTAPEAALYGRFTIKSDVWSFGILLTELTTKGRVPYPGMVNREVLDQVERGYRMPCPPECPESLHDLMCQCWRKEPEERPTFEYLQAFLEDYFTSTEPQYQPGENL

[23] = Apparent oral clearance in human at 175 mg, po administered for 8 days by LC-MS/MS analysis; type: ADME, organism-based; conditions: in vivo, time 8 day; method in brief: as §1
[24] = Apparent volume of distribution during terminal phase in human at 250 mg, po administered for 8 days by LC-MS/MS analysis; type: ADME, organism-based; conditions: in vivo, time 8 day, read-out: Vz/F; method in brief: as §1
[25] = Drug accumulation in human at 100 to 400 mg, po administered for 6 hrs by LC-MS/MS analysis; type: ADME, organism-based; conditions: in vivo, dose 100-400 mg
[26] = Tmax in human at 100 mg, po administered for 8 days by LC-MS/MS analysis; type: ADME, organism-based; conditions: in vivo, time 8 day
Method in brief: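 Patient plasma sampled on cycle 1 day 8 at predose and 0.25, 0.5, 0.75, 1, 2, 4 and 6 h post-dose, in lithium heparin. […] Tmax read directly from each individual's data; summarized descriptively.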

[27] = Cmax in human at 175 mg, po administered for 8 days by LC-MS/MS analysis; type: ADME, organism-based; conditions: in vivo, time 8 day; method in brief: as §1
[28] = AUC(0 to infinity) in human at 250 mg, po administered for 8 days by LC-MS/MS analysis; type: ADME, organism-based; conditions: in vivo, time 8 day; method in brief: as §1
[29] = AUC(0 to 6 hrs) in human at 100 mg, po administered for 8 days by LC-MS/MS analysis; type: ADME, organism-based; conditions: in vivo, time 8 day; method in brief: as §1
[30] = AUC(0 to 6 hrs) in human at 250 mg, po administered for 8 days by LC-MS/MS analysis; type: ADME, organism-based; conditions: in vivo, time 8 day; method in brief: as §1
[31] = Drug exposure in human administered for 6 hrs by LC-MS/MS analysis; type: ADME; conditions: po, dose 100-400 mg

SMILES: CC#CC(=O)N1CCC[C@H]1c1nc(-c2ccc(C(=O)Nc3ccccn3)cc2)c2c(N)nccn12 [ACALABRUTINIB]
- AUC at 192 h [1]: 1870 ng·h/mL
- Vd/F [2]: 317 L
- Vd/F [3]: 361 L
- Vd/F [4]: 308 L
- IC50 [5]: > 1000 nM
- AUC at 192 h [6]: 2310 ng·h/mL
- AUC at 192 h [7]: 1160 ng·h/mL
- CL/F [8]: 5200 mL/min
- k el at 192 h [9]: 0.000188 s⁻¹
- AUC at 192 h [10]: 2310 ng·h/mL
- CL/F [11]: 2170 mL/min
- half-life [12]: 56.5 min
- Cmax [13]: 529 ng/mL
- k el at 192 h [14]: 0.000194 s⁻¹
- AUC(0-inf) [15]: 1870 ng·h/mL
- AUC at 192 h [16]: 1730 ng·h/mL
- Cmax [17]: 1350 ng/mL
- IC50 [18]: > 1000 nM
- IC50 [19]: > 1000 nM
- k el at 192 h [20]: 0.000206 s⁻¹
- IC50 [21]: > 1000 nM
- IC50 [22]: > 1000 nM
- CL/F [23]: 3550 mL/min
- Vd/F [24]: 179 L
- Drug uptake [25]: Not Active
- Tmax [26]: 48.6 min
- Cmax [27]: 805 ng/mL
- AUC(0-inf) [28]: 2310 ng·h/mL
- AUC at 192 h [29]: 584 ng·h/mL
- AUC at 192 h [30]: 1990 ng·h/mL
- Drug uptake [31]: Dose-Dependent Effect
